The results in this text go back to ChEMBL document CHEMBL1122127, “New anticancer agents: synthesis of 1,2-dihydropyrido[3,4-b]pyrazines (1-deaza-7,8-dihydropteridines)” (1982).

In assay [1] the test system is L1210. Description: Inhibitory concentration against proliferation of cultured lymphoid leukemia L1210 cells during 48 hrs. The conditions noted are these: Mus musculus, L1210, 48 h; read-out: ID50 (the source's name). The assay is classed as functional.
The subject of assay [2] is L1210. Description: Fraction of cell population of cultured lymphoid leukemia L1210 cells in mitosis at a dose of 0.3 uM after 12 hr. The assay is classed as functional, Mus musculus.
Assay [3] has as its system L1210. Description: Fraction of cell population of cultured lymphoid leukemia L1210 cells in mitosis at a dose of 0.01 uM after 12 hr. The assay is classed as functional, Mus musculus.
The subject of assay [4] is Mus musculus. Kind of assay: Increase in life span at the highest nontoxic dose against P-388 tumor cell […] at 25 mg/kg. The assay is classed as functional. The conditions noted are these: P388. A digest of the protocol:
(§1)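 Mice bearing lymphocytic leukemia P-388 (parental or drug-resistant sublines). The reported value is the increase in life span at the highest nontoxic dose tested.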

The test system of assay [5] is L1210. Description: Fraction of cell population of cultured lymphoid leukemia L1210 cells in mitosis at a dose of 0.3 uM after 24 hr. The assay is classed as functional, Mus musculus.
Assay [6] deals with Mus musculus. Kind of assay: Increase in life span at the highest nontoxic dose against P-388 tumor cell […] was determined at 100 mg/kg. The assay is classed as functional. Conditions: P388. A digest of the protocol: as §1
The subject of assay [7] is Mus musculus. Kind of assay: Increase in life span at the highest nontoxic dose against P-388 tumor cell […] at 67 mg/kg. Format: functional. Conditions: P388. A digest of the protocol:
as §1

The subject of assay [8] is L1210. Kind of assay: Fraction of cell population of cultured lymphoid leukemia L1210 cells in mitosis at a dose of 0.03 uM after 12 hr. The assay is classed as functional, Mus musculus.
The subject of assay [9] is Mus musculus. Kind of assay: Increase in life span at the highest nontoxic dose against P-388 tumor cell […] at 90 mg/kg. Format: functional. Conditions: P388. A digest of the protocol:
as §1

Assay [10] deals with Mus musculus. Description: Increase in life span at the highest nontoxic dose against P-388 tumor cell after 1,5,9 day at 30 mg/kg. Conditions: P388. The assay is classed as functional. An outline of the steps: as §1
In assay [11] the test system is Mus musculus. Description: Increase in life span at the highest nontoxic dose against Vincristine-resistant line of P-388 tumor cell […] at 12 mg/kg. Format: functional. The conditions noted are these: P388. A digest of the protocol: as §1
The test system of assay [12] is Mus musculus. Description: Increase in life span at the highest nontoxic dose against P-388 tumor cell […] at 100 mg/kg. Conditions: P388. The assay is classed as functional. An outline of the steps: as §1
The subject of assay [13] is Mus musculus. Description: Increase in life span at the highest nontoxic dose against P-388 tumor cell […] was determined at 25 mg/kg. Format: functional. Conditions: P388. A digest of the protocol: as §1
For assay [14], the system named is Mus musculus. Description: Increase in life span at the highest nontoxic dose against P-388 tumor cell […] at 50 mg/kg. The assay is classed as functional. Conditions: P388. A digest of the protocol:
as §1

Assay [15] deals with Mus musculus. Description: Increase in life span at the highest nontoxic dose against methotrexate resistant cell line of P-388 tumor cell […] at 25 mg/kg. The assay is classed as functional. Conditions: P388. An outline of the steps:
as §1

Assay [16] relates to L1210. Description: Fraction of cell population of cultured lymphoid leukemia L1210 cells in mitosis at a dose of 0.1 uM after 12 hr. Format: functional, Mus musculus.
Assay [17] concerns Mus musculus. Description: Increase in life span at the highest nontoxic dose against P-388 tumor cell after 1-9 days at 25 mg/kg. Format: functional. The conditions noted are these: P388. An outline of the steps: as §1
The subject of assay [18] is Mus musculus. Description: Increase in life span at the highest nontoxic dose against P-388 tumor cell after 1-5 days at 12 mg/kg. Format: functional. Conditions: P388. An outline of the steps: as §1
Assay [19] has as its system Mus musculus. Kind of assay: Increase in life span at the highest nontoxic dose against P-388 tumor cell after 1,5,9 day at 12.5 mg/kg. Format: functional. The conditions noted are these: P388. An outline of the steps:
as §1

Assay [20] has as its system Mus musculus. Description: Increase in life span at the highest nontoxic dose against P-388 tumor cell after 1,5,9 day at 6.25 mg/kg. Conditions: P388.
Assay [21] has as its system Mus musculus. Kind of assay: Increase in life span at the highest nontoxic dose against P-388 tumor cell […] at 200 mg/kg. The conditions noted are these: P388. The assay is classed as functional. An outline of the steps: as §1

Molecules are shown by their SMILES.

Take `CCOC(=O)Nc1cc2c(c(N)n1)N=C(c1cc(OC)c(OC)c(OC)c1)CN2`: the IC50 with L1210 [1] was determined as 78 nM.
Regarding `CCOC(=O)Nc1cc2c(c(N)n1)N=C(c1ccc(-c3ccccc3)cc1)CN2`, the Mitotic index is 0.42 in the assay with L1210 [2] and 0.65 in the assay with L1210 [3]. The ILS at 25 mg/kg with Mus musculus [4] was determined as 36%. The IC50 in the assay on L1210 [1] is 6.1 nM.
`CCOC(=O)Nc1cc2c(c(N)n1)N=C(CN(C)c1ccccc1)CN2`: the Mitotic index came to 0.8 in the assay on L1210 [5] and 0.77 in the assay with L1210 [8]. Further, the ILS at 100 mg/kg in the assay on Mus musculus [6] is 114%. The compound further showed an ILS at 67 mg/kg in the assay with Mus musculus [7] of 90%. The IC50 in the assay with L1210 [1] was found to be 8.4 nM.
Consider `CCOC(=O)Nc1cc2c(c(N)n1)N=C(c1cccc(OC)c1)CN2`, for which the IC50 in the assay on L1210 [1] came out at 1.22 nM.
Same read-out and setting: next, `CCOC(=O)Nc1cc2c(c(N)n1)N=C(c1ccc(F)cc1)CN2`: 6.8 nM; `CCOC(=O)Nc1cc2c(c(N)n1)N=C(c1ccc(N)cc1)CN2`: 23 nM.
In the case of `CCOC(=O)Nc1cc2c(c(N)n1)N=C(c1ccc(C(F)(F)F)cc1)CN2`, in the assay with Mus musculus [9], the ILS at 90 mg/kg worked out at 0%. Moreover, the ILS at 30 mg/kg in the assay on Mus musculus [10] amounted to 0%. Moreover, in the assay on L1210 [1], the IC50 amounted to 150 nM.
With `CCOC(=O)Nc1cc2c(c(N)n1)N=C(c1ccc(C)cc1C)CN2`, the IC50 in the assay with L1210 [1] was 42 nM.
As to `CCOC(=O)Nc1cc2c(c(N)n1)N=C(c1ccccc1)CN2`, the ILS at 12 mg/kg with Mus musculus [11] was 50%. Moreover, the IC50 in the assay on L1210 [1] came to 4.7 nM.
Turning to `CCOC(=O)Nc1cc2c(c(N)n1)N=C(CN(C)c1ccc(Cl)cc1)CN2`, the IC50 in the assay with L1210 [1] stood at 14.5 nM. The Mitotic index with L1210 [8] amounted to 0.71. In the assay with Mus musculus [12], this compound gave an ILS at 100 mg/kg of 65%.
For the compound `CCOC(=O)Nc1cc2c(c(N)n1)N=C(CN(C)c1ccc(OC)cc1)CN2`, the ILS at 25 mg/kg is 133% in the assay on Mus musculus [13] and 150% with Mus musculus [15]. For the same compound, the Mitotic index with L1210 [2] amounted to 0.49; in the assay on L1210 [8], 0.64. For the same compound, in the assay with Mus musculus [14], the ILS at 50 mg/kg is 80%. In the assay with L1210 [1], the IC50 stood at 7.9 nM.
Consider `CCOC(=O)Nc1cc2c(c(N)n1)N=C(c1ccc(Cl)c(Cl)c1)CN2`, for which the IC50 with L1210 [1] was determined as 18 nM.
In the case of `CCOC(=O)Nc1cc2c(c(N)n1)N=C(CN(C)c1ccc(C(=O)OC)cc1)CN2`, the Mitotic index in the assay on L1210 [16] was determined as 0.44; in the assay with L1210 [2] it was 0.61. Besides, the ILS at 25 mg/kg with Mus musculus [17] stood at 30%. In addition, the IC50 with L1210 [1] came to 58 nM.
`CCOC(=O)Nc1cc2c(c(N)n1)N=C(c1ccc(C)cc1)CN2` yielded an ILS at 12 mg/kg in the assay on Mus musculus [18] of 30%. Moreover, the IC50 in the assay with L1210 [1] was found to be 24 nM.
With `CCOC(=O)Nc1cc2c(c(N)n1)N=C(c1ccc(Cl)cc1)CN2`, the increase in life span (ILS) at 12.5 mg/kg in the assay on Mus musculus [19] amounted to 37%. The compound also registered a Mitotic index in the assay with L1210 [5] of 0.26. In the assay with Mus musculus [20], the ILS at 6.25 mg/kg was determined as 38%. The ILS at 200 mg/kg in the assay with Mus musculus [21] is 38%. Besides, the IC50 in the assay on L1210 [1] was 52 nM.
On to `CCOC(=O)Nc1cc2c(c(N)n1)N=C(c1ccc(C)c(C)c1)CN2`, for which, in the assay on L1210 [1], the IC50 is 138 nM.
Still for that read-out and setting: next, `CCOC(=O)Nc1cc2c(c(N)n1)N=C(c1ccc(Cl)cc1Cl)CN2`: 44 nM.
`CCOC(=O)Nc1cc2c(c(N)n1)N=C(c1ccc(OC)cc1)CN2`: in the assay with Mus musculus [4], the ILS at 25 mg/kg stood at 50%. Besides, the IC50 in the assay on L1210 [1] came out at 4.1 nM.
As for `COC(=O)Nc1nc2cc(C(=O)c3cccs3)ccc2[nH]1` [NOCODAZOLE], the IC50 with L1210 [1] was 27 nM.
On to `CC[C@]1(O)C[C@H]2CN(CCc3c([nH]c4ccccc34)[C@@](C(=O)OC)(c3cc4c(cc3OC)N(C=O)[C@H]3[C@@](O)(C(=O)OC)[C@H](OC(C)=O)[C@]5(CC)C=CCN6CC[C@]43[C@@H]65)C2)C1` [VINCRISTINE], for which the IC50 with L1210 [1] was < 1 nM.

What is called ILS is the gain in survival time of treated over control animals, in per cent. A lower ILS goes with a small benefit in survival.
